Here are results for 14 compounds from ChEMBL document CHEMBL1949627, “Novel triacsin C analogs as potential antivirals against rotavirus infections” (Eur J Med Chem, 2012).

The source made the active and inactive calls. No cut-off for these calls is given here.

Data set [1] is described as follows: Cytotoxicity against monkey MA104 cells after 24 hrs. Format: cell-based, Macaca mulatta. Particulars: rhesus monkey, read-out: TD50. An outline of the steps: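 Confluent MA104 cells exposed to a range of compound concentrations for 24 hrs; cytotoxicity read with a non-radioactive cytotoxicity (CytoTox 96) kit; TD50 derived by the Litchfield–Wilcoxon method.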

For data set [2], the system named is Rotavirus. In words: Antiviral activity against Rotavirus Wa in MA104 cells assessed as inhibition of viral replication after 24 hrs by immunofluorescent assay and Western blotting analysis. It counts as functional, organism-based.
Data set [3] has as its system Rotavirus. Kind of data set: Antiviral activity against Rotavirus SA11 in MA104 cells assessed as inhibition of viral replication after 24 hrs by immunofluorescent assay and Western blotting analysis. Format: functional. As to conditions: SA11, MA104, 24 h, read-out: ED50 (the source's name). An outline of the steps: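 Confluent MA104 monolayers infected 1 hr, PBS-washed, then given MEM with compound or DMSO (0.1%) plus trypsin 1 μg/ml. VP6 tracked by IFA (methanol fixation, anti-VP6 mAb, FITC secondary) or Western blot (β-actin control). ED50 derived from TCID50 titers at 24 hr post infection, MOI 0.05, by Litchfield–Wilcoxon.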

For another data set, the system named is Huh-7. In words: Inhibition of lipogenesis in human HuH7 cells assessed as inhibition of increase in lipid droplets at 1 uM after 72 hrs by NBD-cholesterol based fluorescence analysis. Format: functional, cell-based. The method, boiled down:
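Confluent uninfected Huh-7 cells, in which lipid droplets form spontaneously, treated with compound or 0.1% DMSO for 72 hrs. Medium then replaced with NBD-cholesterol (1 μg/ml) for a further 12 hrs. Cells fixed in 4% formaldehyde for 10 min, PBS-washed, and lipid-droplet fluorescence examined by fluorescence microscopy.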

The next data set has as its system MA104. In words: Inhibition of lipogenesis in monkey MA104 cells infected with Rotavirus SA11 assessed as inhibition of increase in lipid droplets at 1 uM after 10 hrs by NBD-cholesterol based fluorescence analysis. Format: functional, cell-based. Particulars: Macaca mulatta. An outline of the steps: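 Confluent MA104 cells, mock- or SA11-infected at MOI 10, incubated with compound or 0.1% DMSO in medium with NBD-cholesterol 1 μg/ml and trypsin 1 μg/ml. Fixed at 10 hr post infection in 4% formaldehyde for 10 min, PBS-washed twice; lipid-droplet fluorescence viewed by fluorescence microscopy.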

Data set [4] relates to Rotavirus. In words: Virucidal activity against Rotavirus SA11 in MA104 cells assessed as reduction in viral titer at 100 uM pretreated for 2 hrs prior infection measured after 12 hrs postinfection by immunofluorescent assay. Format: functional, organism-based.
Data set [5] can be described thus: Therapeutic index, ratio of TD50 for monkey MA104 cells to ED50 for Rotavirus SA11. Format: cell-based. Particulars: read-out: Ratio TD50/ED50. The method, boiled down:
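TD50: confluent MA104 cells exposed to graded compound concentrations for 24 hrs, cytotoxicity read with CytoTox 96 non-radioactive kit, Litchfield–Wilcoxon fit. ED50: SA11-infected MA104 (MOI 0.05) treated with compound plus trypsin 1 μg/ml, TCID50 titers at 24 hr, Litchfield–Wilcoxon. Index is TD50 divided by ED50.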

The test system of data set [6] is Rotavirus. Kind of data set: Virucidal activity against Rotavirus SA11 in MA104 cells assessed as reduction in viral titer at 100 uM pretreated for 2 hrs prior infection measured after 12 hrs postinfection by Western blotting analysis. It counts as functional, organism-based.

With `CCC/C=C/C/C=C/C=C/C=N/NS(=O)(=O)CCl`, in data set [1], the CC50 at 24 h was 74 µM. Further, the inhibition entry in the data set with Rotavirus [2] is “Active”. Also, in the data set with Rotavirus [3], the EC50 amounted to 8.7 µM.
Turning to `CCCCCCCCCCCCCCCCNc1ccc(C(=O)O)cc1` [CETABEN], the CC50 at 24 h in data set [1] amounted to 75.5 µM. In addition, the EC50 with Rotavirus [3] amounted to 11.3 µM.
As to `CCC/C=C/C/C=C/C=C/C=N/NS(=O)(=O)C(C)C`, the CC50 at 24 h in data set [1] amounted to 90.2 µM. Further, the inhibition entry with Rotavirus [2] is “Active”. In the data set with Rotavirus [3], the EC50 worked out at 9.8 µM.
Regarding `CCC/C=C/C/C=C/C=C/C=N/N1CCCS1(=O)=O`, the inhibition result in the data set on Huh-7 was “Dose-dependent effect”. For the same compound, the CC50 at 24 h in data set [1] was 86.4 µM. Moreover, the inhibition entry in the data set with MA104 and in the data set on Rotavirus [2] was “Active” in each case. For the same compound, the EC50 in the data set with Rotavirus [3] turned out to be 2.2 µM.
As for `C=C(C)[C@@H]1CC[C@]2(C(=O)O)CC[C@]3(C)[C@H](CC[C@@H]4[C@@]5(C)CC[C@H](O)C(C)(C)[C@@H]5CC[C@]43C)[C@@H]12` [BETULINIC ACID], the CC50 at 24 h in data set [1] was found to be 27.8 µM. In the data set on Rotavirus [3], the EC50 stood at 22.5 µM.
With `CCC/C=C/C/C=C/C=C/C=C/C#N`, the CC50 at 24 h in data set [1] worked out at 78.8 µM. Besides, in the data set with Rotavirus [2], the inhibition entry was “Active”. In addition, the EC50 with Rotavirus [3] worked out at 21.3 µM.
On to `CCCCCCCCCCC(C)(C)C(=O)Nc1c(OC)cc(OC)cc1OC` [CL-976], for which the CC50 at 24 h in data set [1] was 8.5 µM. Moreover, in the data set with Rotavirus [3], the EC50 was 4.3 µM.
As to `CCC/C=C/C/C=C/C=C/C=N/NN=O` [TRIACSIN C], in the data set with Huh-7, the inhibition entry was “Dose-dependent effect”. For the same compound, the inhibition result with Rotavirus [4] and with Rotavirus [6] was “inactive” each time. For the same compound, the CC50 at 24 h in data set [1] came to 49.6 µM. Also, in the data set with MA104, the inhibition entry is “Active”. The selectivity ratio in data set [5] is 248. Moreover, the EC50 in the data set on Rotavirus [3] is 0.2 µM.
`C/C=C/C/C=C/CCC(=O)[C@H]1O[C@H]1C(N)=O` [CERULENIN]: the CC50 at 24 h in data set [1] was 56.7 µM. The EC50 in the data set with Rotavirus [3] is 28.5 µM.
Regarding `CCC/C=C/C/C=C/C=C/CNc1ccc(C(=O)O)cc1`, in the data set on Huh-7, the inhibition result is “Dose-dependent effect”. In addition, the inhibition result with Rotavirus [4] and in the data set with Rotavirus [6] was “inactive” in each case. For the same compound, the CC50 at 24 h in data set [1] came out at 28.5 µM. Moreover, the inhibition entry with MA104 and in the data set with Rotavirus [2] was “Active” throughout. Also, the selectivity ratio in data set [5] came to 285. The EC50 in the data set on Rotavirus [3] came to 0.1 µM.
On to `O=C(Nc1ccccc1)Nc1ccc(-c2ccc(C(=O)[C@@H]3CCC[C@H]3C(=O)O)cc2)cc1`, for which the CC50 at 24 h in data set [1] stood at 85.4 µM. Also, the EC50 in the data set with Rotavirus [3] is 23.2 µM.
Turning to `CCC/C=C/C/C=C/C=C/C=N/NS(=O)(=O)CCCCl`, the CC50 at 24 h in data set [1] was 86.3 µM. The inhibition result with Rotavirus [2] is “Active”. Besides, the EC50 in the data set with Rotavirus [3] stood at 11.5 µM.
On to `Cc1c(C)c2c(c(C)c1O)CCC(C)(COc1ccc(CC3SC(=O)NC3=O)cc1)O2` (stereo unspecified) [TROGLITAZONE], for which the CC50 at 24 h in data set [1] was determined as 18.5 µM. In addition, the EC50 in the data set with Rotavirus [3] was found to be 5.8 µM.
The like results for `C=C1C(=O)O[C@H](CCCCCCCC)[C@H]1C(=O)O` were, in that order, 28.5 µM and 21.2 µM.
